The record followed here is PMC3177239 (The Biochemical journal, 2011).

SMILES strings stand for the structures.

Assay [1] relates to pig tracheal submucosal glands. As to the kind of experiment: Pig tracheal submucosal glands fluid secretion. In outline: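 Pig tracheas collected within 1 h postmortem into ice-cold Krebs-Ringer bicarbonate buffer (1 μM indomethacin) gassed with 95% O2/5% CO2. Serosal side bathed at 37 °C. Agents were diluted in warm gassed buffer and added serosally after basal secretion was recorded. Carbachol 10 μM was added at the end to confirm viability. Rate was taken as the volume-vs-time slope (R² > 0.8): 10-min basal, 25-min stimulated. 11 pigs, 11–43 glands, mean ± s.e.m.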

Assay [2] relates to cAMP levels in Calu-3 cells. As to the kind of experiment: Ratiometric FRET cAMP measurement. To be noted: CO-068 50 μM or FSK 10 μM added after baseline. The assay is classed as cell-based. In outline:
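Calu-3 cells were transiently transfected (Lipofectamine) with the CFP-EPAC-YFP sensor and grown on glass-bottom dishes. Cells were washed twice and held in HBSS, in the dark at room temperature, on an inverted microscope. After baseline, time-lapse images were taken every 1 min (100–300 ms exposure) with an EM-CCD camera. The background-subtracted CFP/FRET emission ratio came from 10–20 regions in 3–5 cells. n = 4–5 separate experiments, mean ± s.e.m.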

Take `O=C(O)c1ccc(/C=C2\SC(=S)N(c3cccc(C(F)(F)F)c3)C2=O)cc1` [CFTRinh-172]: in assay [1] (CFTRinh-172 50 μM plus FSK 10 μM), the “Effect on FSK-induced fluid secretion” value is “markedly inhibited”. Regarding `C=C[C@@]1(C)CC(=O)[C@]2(O)[C@@]3(C)[C@@H](O)CCC(C)(C)[C@@H]3[C@H](O)[C@H](OC(C)=O)[C@@]2(C)O1` [FSK, forskolin], in assay [2], the “Increase in cAMP levels (CFP/FRET emission ratio)” value is 1.5 fold. The “Increase in mean fluid secretion rate compared to basal secretion rate” value in assay [1] (FSK 10 μM or CO-068 50 μM, over 25 min) is 5 fold.
